Assay: Phase I dose escalation trial: toxicities, DLT and MTD
Type: in vivo, human
Settings: for Any toxicity, Grade 3: n = number of events
In short: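 Oral twice-daily tablets of test compound were given for 14 or 21 days of each 28-day cycle. Dose levels were 400 mg ×14 d, 400 mg ×21 d, 600 mg ×14 d and 600 mg ×21 d. Every patient was assessed for DLT, with no intrapatient escalation and up to 6 cycles.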

With `CNC(=O)c1cc(Oc2ccc(NC(=O)Nc3ccc(Cl)c(C(F)(F)F)c3)cc2)ccn1` [sorafenib] the “Alkaline phosphatase, Grade 3” value (400 mg bid × 14d (cycles=6)) was 0 (0) n (%), the “Any toxicity, Grade 4” value (400 mg bid × 14d (cycles=6)) was 0 (0) n (%) and the “Bilirubin, Grade 4” value (400 mg bid × 14d (cycles=6)) was 0 (0) n (%). For the same molecule, the “Edema (limb), Grade 3” value (400 mg bid × 14d (cycles=6)) was 0 (0) n (%), the “Fatigue, Grade 3” value (400 mg bid × 14d (cycles=6)) was 1 (17) n (%) and the “Febrile neutropenia, Grade 3” value (400 mg bid × 14d (cycles=6)) was 2 (33) n (%). For the same molecule, the “Fever (without neutropenia), Grade 3” value (400 mg bid × 14d (cycles=6)) was 0 (0) n (%), the “Hand-foot skin reaction, Grade 3” value (400 mg bid × 14d (cycles=6)) was 0 (0) n (%) and the “Hypokalemia, Grade 3” value (400 mg bid × 14d (cycles=6)) was 1 (17) n (%). For the same molecule, the “Hypophosphatemia, Grade 3” value (400 mg bid × 14d (cycles=6)) was 0 (0) n (%), the “Hypophosphatemia, Grade 4” value (400 mg bid × 14d (cycles=6)) was 0 (0) n (%) and the “Muscle weakness, Grade 3” value (400 mg bid × 14d (cycles=6)) was 0 (0) n (%). For the same molecule, the “Pain, Abdomen NOS, Grade 3” value (400 mg bid × 14d (cycles=6)) was 0 (0) n (%), the “Pain, Back, Grade 3” value (400 mg bid × 14d (cycles=6)) was 0 (0) n (%) and the “Pain, Joint, Grade 3” value (400 mg bid × 14d (cycles=6)) was 0 (0) n (%). For the same molecule, the “Any toxicity, Grade 3” value (400 mg bid × 14d (cycles=6)) was 3 (50) n (%), the “Alkaline phosphatase, Grade 3” value (400 mg bid × 21d (cycles=21)) was 2 (10) n (%) and the “Any toxicity, Grade 4” value (400 mg bid × 21d (cycles=21)) was 3 (14) n (%). For the same molecule, the “Bilirubin, Grade 4” value (400 mg bid × 21d (cycles=21)) was 1 (5) n (%), the “Edema (limb), Grade 3” value (400 mg bid × 21d (cycles=21)) was 2 (10) n (%) and the “Fatigue, Grade 3” value (400 mg bid × 21d (cycles=21)) was 4 (19) n (%). The “Febrile neutropenia, Grade 3” value (400 mg bid × 21d (cycles=21)) was 3 (14) n (%), the “Fever (without neutropenia), Grade 3” value (400 mg bid × 21d (cycles=21)) was 1 (5) n (%) and the “Hand-foot skin reaction, Grade 3” value (400 mg bid × 21d (cycles=21)) was 1 (5) n (%). The “Hypokalemia, Grade 3” value (400 mg bid × 21d (cycles=21)) was 2 (10) n (%), the “Hypophosphatemia, Grade 3” value (400 mg bid × 21d (cycles=21)) was 1 (5) n (%) and the “Hypophosphatemia, Grade 4” value (400 mg bid × 21d (cycles=21)) was 1 (5) n (%). The “Muscle weakness, Grade 3” value (400 mg bid × 21d (cycles=21)) was 2 (10) n (%), the “Pain, Abdomen NOS, Grade 3” value (400 mg bid × 21d (cycles=21)) was 1 (5) n (%) and the “Pain, Back, Grade 3” value (400 mg bid × 21d (cycles=21)) was 0 (0) n (%). The “Pain, Joint, Grade 3” value (400 mg bid × 21d (cycles=21)) was 1 (5) n (%), the “Any toxicity, Grade 3” value (400 mg bid × 21d (cycles=21)) was 10 (48) n (%) and the “Dose limiting toxicities, patients” value (600mg BID × 14 days, elevated transaminases (n=1), back pain (1)) was 2/3. For the same molecule, the “Alkaline phosphatase, Grade 3” value (600 mg bid × 14d (cycles=4)) was 0 (0) n (%), the “Any toxicity, Grade 4” value (600 mg bid × 14d (cycles=4)) was 1 (25) n (%) and the “Bilirubin, Grade 4” value (600 mg bid × 14d (cycles=4)) was 1 (25) n (%). The “Edema (limb), Grade 3” value (600 mg bid × 14d (cycles=4)) was 0 (0) n (%), the “Fatigue, Grade 3” value (600 mg bid × 14d (cycles=4)) was 0 (0) n (%) and the “Febrile neutropenia, Grade 3” value (600 mg bid × 14d (cycles=4)) was 2 (50) n (%). For the same molecule, the “Fever (without neutropenia), Grade 3” value (600 mg bid × 14d (cycles=4)) was 0 (0) n (%), the “Hand-foot skin reaction, Grade 3” value (600 mg bid × 14d (cycles=4)) was 0 (0) n (%) and the “Hypokalemia, Grade 3” value (600 mg bid × 14d (cycles=4)) was 0 (0) n (%). The “Hypophosphatemia, Grade 3” value (600 mg bid × 14d (cycles=4)) was 0 (0) n (%), the “Hypophosphatemia, Grade 4” value (600 mg bid × 14d (cycles=4)) was 0 (0) n (%) and the “Muscle weakness, Grade 3” value (600 mg bid × 14d (cycles=4)) was 0 (0) n (%). The “Pain, Abdomen NOS, Grade 3” value (600 mg bid × 14d (cycles=4)) was 0 (0) n (%), the “Pain, Back, Grade 3” value (600 mg bid × 14d (cycles=4)) was 1 (25) n (%) and the “Pain, Joint, Grade 3” value (600 mg bid × 14d (cycles=4)) was 0 (0) n (%). The “Any toxicity, Grade 3” value (600 mg bid × 14d (cycles=4)) was 4 (100) n (%).
